From ChEMBL document CHEMBL1773052, “3-Trifluoromethylquinoxaline N,N'-dioxides as anti-trypanosomatid agents. Identification of optimal anti-T. cruzi agents and mechanism of action studies” (J Med Chem, 2011)
pIC50: −log10 of the molar value. Each block holds one compound with its values, some of them ahead of it. The source made the active and inactive calls. The rule behind the calls is not given here.

How the values were obtained:
[1] = test system: Trypanosoma cruzi; experiment: Antitrypanosomal activity against Trypanosoma cruzi Tulahuen 2 epimastigotes assessed as growth inhibition at 25 uM after 5 days relative to control; assay type: functional; conditions: Tulahuen 2, 120 h, read-out: GI
Outline: (§1)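 Epimastigotes grown axenically at 28 °C in BHI-tryptose + 5% FBS; a 10-day stationary culture was inoculated to 1 × 10⁶ cells/mL. Drug added from DMSO stock, final DMSO ≤0.4%, vehicle control. A600 read daily. PGI on day 5 corrects for day-0 absorbance, relative to control. […] Three independent experiments.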

[2] = test system: Trypanosoma cruzi; experiment: Antitrypanosomal activity against Trypanosoma cruzi Tulahuen 2 epimastigotes assessed as growth inhibition after 5 days; assay type: functional; conditions: Tulahuen 2, 120 h, read-out: ID50; outline: as §1
[3] = test system: Trypanosoma cruzi; experiment: Antitrypanosomal activity against Trypanosoma cruzi CL Brener clone epimastigotes assessed as cell death at 25 uM after 2 days by MTT assay relative to control; assay type: functional
Outline: (§2)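 Epimastigotes of each strain taken in exponential growth in BHI-tryptose with 5% FBS, 1 mL per well. Compounds added from DMSO and kept 2 days at 28 °C. Cells washed twice and resuspended in PBS-glucose (5.5 mM), then given 0.4 mg/mL MTT for 4 h at 28 °C. Lysis in SDS-isopropanol, OD read. Triplicate wells, six growth controls. PCyt taken against control, corrected for medium-only wells.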

[4] = test system: Trypanosoma cruzi; experiment: Antitrypanosomal activity against Trypanosoma cruzi CL Brener clone epimastigotes assessed as cell death after 2 days by MTT assay; assay type: functional; conditions: 48 h, read-out: ID50 (the source's name)
Outline: (§3)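 Parasites in exponential growth, in BHI-tryptose + 5% FBS for T. cruzi or RPMI + 5% FBS for L. braziliensis, 28 °C, 24-well plates. Compounds in DMSO; miltefosine in ethanol. 2-day exposure, two PBS-glucose (5.5 mM) washes, then MTT 0.4 mg/mL for 4 h at 28 °C. SDS-isopropanol lysis, OD read. Triplicates, six growth controls.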

[5] = test system: Trypanosoma cruzi; experiment: Antitrypanosomal activity against Trypanosoma cruzi Y epimastigotes assessed as cell death at 25 uM after 2 days by MTT assay relative to control; assay type: functional; outline: as §2
[6] = test system: Trypanosoma cruzi; experiment: Antitrypanosomal activity against Trypanosoma cruzi Y epimastigotes assessed as cell death after 2 days by MTT assay; assay type: functional; conditions: 48 h, read-out: ID50 (the source's name); outline: as §3
[7] = test system: Trypanosoma cruzi; experiment: Antitrypanosomal activity against Trypanosoma cruzi Colombiana epimastigotes assessed as cell death at 25 uM after 2 days by MTT assay relative to control; assay type: functional; outline: as §2
[8] = test system: Leishmania braziliensis; experiment: Antileishmanial activity against Leishmania braziliensis MHOM/BR/00/LTB300 promastigotes assessed as cell death after 2 days by MTT assay; assay type: functional; conditions: MHOM/BR/00/LTB300, 48 h, read-out: ID50 (the source's name); outline: as §3
[9] = test system: Trypanosoma cruzi; experiment: Antitrypanosomal activity against Trypanosoma cruzi CL Brener clone trypomastigotes in parasite infected BALB/c mouse blood assessed as parasite lysis at 250 ug/ml after 24 hrs relative to control; assay type: functional
Outline: (§4)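 Blood from BALB/c mice 7 days post-infection, taken by cardiac puncture into 3.8% sodium citrate (7:3). Compounds dissolved in DMSO, diluted in PBS to 100 or 250 μg/mL. 10 μL mixed with 100 μL infected blood (~10⁶ parasites/mL), in triplicate. Shaken 10 min at RT, held 4 °C for 24 h. Parasites counted by microscopy; gentian violet 250 μg/mL as standard.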

[10] = test system: Trypanosoma cruzi; experiment: Antitrypanosomal activity against Trypanosoma cruzi CL Brener clone trypomastigotes in parasite infected BALB/c mouse blood assessed as parasite lysis at 100 ug/ml after 24 hrs relative to control; assay type: functional; outline: as §4
[11] = Cytotoxicity against mouse J774 cells; assay type: cell-based; conditions: read-out: ID50 (the source's name)
[12] = Selectivity index, ratio of ID50 for mouse J774 cells to ID50 for Trypanosoma cruzi Tulahuen 2 epimastigotes; assay type: toxicity, cell-based; conditions: J774 cells versus Trypanosoma cruzi Tulahuen 2 epimastigotes, read-out: Selectivity Index
[13] = test system: Salmonella typhimurium; experiment: Mutagenic activity in Salmonella Typhimurium TA98 assessed as number of revertants at 0.005 to 15 ug/plate by Ames test in absence of S9 fraction; assay type: toxicity, organism-based; conditions: salmonella enterica subsp. enterica serovar typhimurium
Outline: (§5)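 Direct plate incubation with S. typhimurium TA98 on minimal glucose agar. Toxicity to the strain tested first; doses run in triplicate from DMSO solutions, DMSO as negative control. Metabolic activation with 500 μL Aroclor-treated mouse liver S9. Positive controls: 4-nitro-o-phenylenediamine 20.0 μg/plate without S9; 2-aminofluorene 10.0 μg/plate with S9. Revertants counted manually; mutagenic if ≥2-fold the negative control at two consecutive doses.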

[14] = test system: Salmonella typhimurium; experiment: Mutagenic activity in Salmonella Typhimurium TA98 assessed as number of revertants at 0.005 to 15 ug/plate by Ames test in presence of S9 fraction; assay type: toxicity, organism-based; conditions: salmonella enterica subsp. enterica serovar typhimurium; outline: as §5
[15] = test system: Trypanosoma cruzi; experiment: Inhibition of mitochondrial dehydrogenase activity in Trypanosoma cruzi Y epimastigotes at 20 uM up to 120 mins by MTT assay
Outline: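 Y-strain epimastigotes, 10⁶ per well in 500 μL medium, treated with 20 μM compound at 28 °C, untreated wells as time-matched controls. At each time point cells counted, then MTT (50 μL of 5 mg/mL in PBS) added for 4 h. Stopped with acidic isopropanol, A570 read. Activity given as percent of untreated control.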

[16] = test system: Trypanosoma cruzi; experiment: Antitrypanosomal activity against Trypanosoma cruzi CL Brener clone infected in Swiss albino mouse assessed as increase of mouse survival days at 50 mg/kg/day, po relative to control; assay type: functional
[17] = test system: Trypanosoma cruzi; experiment: Antitrypanosomal activity against Trypanosoma cruzi CL Brener clone infected in Swiss albino mouse assessed as increase of mouse survival days at 10 mg/kg/day, po relative to control; assay type: functional
[18] = test system: Trypanosoma cruzi; experiment: Antitrypanosomal activity against Trypanosoma cruzi Y infected in Swiss albino mouse assessed as increase of mouse survival days at 10 mg/kg/day, po relative to control; assay type: functional
[19] = test system: Trypanosoma cruzi; experiment: Antitrypanosomal activity against Trypanosoma cruzi Y infected in Swiss albino mouse assessed as increase of mouse survival days at 30 mg/kg/day, po relative to control; assay type: functional
[20] = test system: Trypanosoma cruzi; experiment: Antitrypanosomal activity against Trypanosoma cruzi CL Brener clone infected in BALB/c mouse assessed as increase of mouse survival days at 10 mg/kg/day, po relative to control; assay type: functional
[21] = test system: Trypanosoma cruzi; experiment: Antitrypanosomal activity against Trypanosoma cruzi Y infected in Swiss albino mouse assessed as reduction of parasitemia level at 10 to 30 mg/kg/day, po by ELISA; assay type: functional, organism-based
Outline: (§6)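 Male BALB/c or Swiss albino mice, 30 days old, SPF, infected ip with 10³ blood trypomastigotes (CL Brener or Y). Oral dosing in PBS for 10 days. Controls: 10 mice on PBS; treated groups of 8. Tail-vein parasitemia weekly for 60 days, mortality recorded. Anti-T. cruzi antibodies measured by ELISA, run twice, at 30 and 60 or 90 days post-infection.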

[22] = test system: Trypanosoma cruzi; experiment: Antitrypanosomal activity against Trypanosoma cruzi Y infected in Swiss albino mouse assessed as reduction of microbial antibody level at 10 to 30 mg/kg/day, po by Wilconxon test; assay type: functional, organism-based; outline: as §6
[23] = test system: Trypanosoma cruzi; experiment: Antitrypanosomal activity against Trypanosoma cruzi CL Brener clone infected in BALB/c mouse assessed as reduction of parasitemia level at 10 mg/kg/day, po by ELISA; assay type: functional, organism-based; outline: as §6
[24] = test system: Trypanosoma cruzi; experiment: Antitrypanosomal activity against Trypanosoma cruzi CL Brener clone infected in Swiss albino mouse assessed as reduction of parasitemia level at 10 mg/kg/day, po after 55 days by ELISA; assay type: functional, organism-based; conditions: in the assay text read “after 53 days” for “after 55 days”; outline: as §6
[25] = test system: Salmonella typhimurium; experiment: Mutagenic activity in Salmonella Typhimurium TA98 assessed as number of revertants at 0.2 to 15 ug/plate by Ames test in absence of S9 fraction; assay type: toxicity, organism-based; conditions: salmonella enterica subsp. enterica serovar typhimurium; outline: as §5
[26] = test system: Salmonella typhimurium; experiment: Mutagenic activity in Salmonella Typhimurium TA98 assessed as number of revertants at 0.2 to 15 ug/plate by Ames test in presence of S9 fraction; assay type: toxicity, organism-based; conditions: salmonella enterica subsp. enterica serovar typhimurium; outline: as §5
[27] = test system: Trypanosoma cruzi; experiment: Antitrypanosomal activity against Trypanosoma cruzi Y infected in Swiss albino mouse assessed as increase of mouse survival days at 50 mg/kg/day, po relative to control; assay type: functional
[28] = test system: Trypanosoma cruzi; experiment: Antitrypanosomal activity against Trypanosoma cruzi CL Brener clone infected in BALB/c mouse assessed as increase of mouse survival days at 50 mg/kg/day, po relative to control; assay type: functional
[29] = test system: Trypanosoma cruzi; experiment: Antitrypanosomal activity against Trypanosoma cruzi Y infected in Swiss albino mouse assessed as reduction of microbial antibody level at 50 mg/kg/day, po by Wilconxon test; assay type: functional, organism-based; outline: as §6
[30] = test system: Trypanosoma cruzi; experiment: Antitrypanosomal activity against Trypanosoma cruzi CL Brener clone infected in BALB/c mouse assessed as reduction of microbial antibody level at 50 mg/kg/day, po after 90 days by Wilconxon test; assay type: functional, organism-based; outline: as §6
[31] = test system: Salmonella typhimurium; experiment: Mutagenic activity in Salmonella Typhimurium TA98 assessed as number of revertants at 0.05 to 4 ug/plate by Ames test in absence of S9 fraction; assay type: toxicity, organism-based; conditions: salmonella enterica subsp. enterica serovar typhimurium; outline: as §5
[32] = test system: Salmonella typhimurium; experiment: Mutagenic activity in Salmonella Typhimurium TA98 assessed as number of revertants at 0.05 to 4 ug/plate by Ames test in presence of S9 fraction; assay type: toxicity, organism-based; conditions: salmonella enterica subsp. enterica serovar typhimurium; outline: as §5
[33] = test system: Trypanosoma cruzi; experiment: Antitrypanosomal activity against Trypanosoma cruzi CL Brener clone infected in BALB/c mouse assessed as reduction of microbial antibody level at 10 mg/kg/day, po after 30 days by Wilconxon test; assay type: functional, organism-based; outline: as §6
[34] = test system: Trypanosoma cruzi; experiment: Antitrypanosomal activity against Trypanosoma cruzi CL Brener clone infected in BALB/c mouse assessed as reduction of microbial antibody level at 10 mg/kg/day, po after 90 days by Wilconxon test; assay type: functional, organism-based; outline: as §6
[35] = test system: Trypanosoma cruzi; experiment: Antitrypanosomal activity against Trypanosoma cruzi Y infected in Swiss albino mouse assessed as reduction of parasitemia level at 10 mg/kg/day, po by ELISA; assay type: functional, organism-based; outline: as §6

SMILES: O=C(c1ccccc1)c1c(C(F)(F)F)[n+]([O-])c2cc(F)c(F)cc2[n+]1[O-]
inhibition of growth at 25 µM [1]: 100%
pIC50 [2]: 6.15
Activity [3]: 96%
pIC50 [4]: 5.96
Activity [5]: 100%
pIC50 [6]: 5.74
Activity [7]: 100%
pIC50 [8]: 5.89
Activity [9]: 84%
Activity [10]: 63%
CC50 [11]: 8000 nM
selectivity ratio [12]: 11.4
Activity [13]: Non-toxic
Activity [14]: Non-toxic
inhibition [15]: Active
survival at 50 mg/kg/day [16]: 100%
survival at 10 mg/kg/day [17]: 100%
survival at 10 mg/kg/day [18]: 100%
survival at 30 mg/kg/day [19]: 87.5%
survival at 10 mg/kg/day [20]: 100%
Activity [21]: Active
Activity [22]: Active
Activity [23]: Active
Activity [24]: Active

pIC50 [2]: 6.40
SMILES: CC(=O)c1c(C)[n+]([O-])c2cc(F)c(F)cc2[n+]1[O-]
inhibition of growth at 25 µM [1]: 100%
Activity [25]: Toxic
Activity [26]: Toxic

SMILES: O=C(Cn1ccnc1[N+](=O)[O-])NCc1ccccc1 [BENZNIDAZOLE]
survival at 50 mg/kg/day [16]: 100%
survival at 50 mg/kg/day [27]: 87.5%
survival at 50 mg/kg/day [28]: 75%
Activity [29]: Active
Activity [30]: inactive

SMILES: CC(=O)c1c(C(F)(F)F)[n+]([O-])c2cc(F)c(F)cc2[n+]1[O-]
inhibition of growth at 25 µM [1]: 100%
pIC50 [2]: 6.41
Activity [9]: 80%
CC50 [11]: 10600 nM
selectivity ratio [12]: 27.2
Activity [31]: Toxic
Activity [32]: Toxic
inhibition [15]: Active
survival at 10 mg/kg/day [18]: 62.5%
survival at 10 mg/kg/day [20]: 100%
Activity [33]: Active
Activity [34]: Active
Activity [35]: inactive
Activity [23]: Active
